Most compounds without a hit are left out; they make up all but 1.9% or so of the library.
M5 PAM – CHRM5 positive allosteric modulation | P08912 | CHO-K1 hM5, Fluo-8 calcium, ACh EC20 PAM; 0% = ACh EC20, 100% = ACh EC100 | activation, % at 3 µM | 360,000 tested, 0.3% active;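 active = activation above the run cutoff, the mean activation of all test compounds plus 3 SD, cut at about 18% in these data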
Target sequence (P08912 whole entry, looked up): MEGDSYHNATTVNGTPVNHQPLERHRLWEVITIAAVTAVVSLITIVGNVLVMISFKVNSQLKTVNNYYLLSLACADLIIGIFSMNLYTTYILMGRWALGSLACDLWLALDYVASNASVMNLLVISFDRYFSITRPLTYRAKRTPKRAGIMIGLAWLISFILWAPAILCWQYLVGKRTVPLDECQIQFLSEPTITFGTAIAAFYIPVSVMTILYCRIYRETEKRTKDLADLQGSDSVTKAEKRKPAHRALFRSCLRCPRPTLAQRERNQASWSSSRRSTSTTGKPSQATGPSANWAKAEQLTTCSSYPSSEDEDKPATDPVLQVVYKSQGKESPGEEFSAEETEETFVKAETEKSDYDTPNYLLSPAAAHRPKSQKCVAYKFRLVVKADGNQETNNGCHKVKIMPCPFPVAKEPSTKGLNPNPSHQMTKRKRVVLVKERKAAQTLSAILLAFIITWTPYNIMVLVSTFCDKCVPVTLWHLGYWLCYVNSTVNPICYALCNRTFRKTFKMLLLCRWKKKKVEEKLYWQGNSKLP
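system = human M5 receptor in CHO-K1 cells | reagent = EC20 acetylcholine as agonist stimulus | compound dosing = single-point, 3 µM nominal | incubation = Fluo-8 loading 80 min at 37 °C plus 30 min room temperature | detection = Fluo-8 calcium dye fluorescence, kinetic read | benchmarks = low control EC20 acetylcholine (0%), high control EC100 acetylcholine (100%)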
CHRM5 antagonist – CHRM5 antagonism in calcium assay | P08912 | inhibition, % at 3 µM | CHO-hM5 cells, Fluo-8 calcium fluorescence, ACh EC80 | 360,000 tested, 0.59% active;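 active = inhibition above a per-plate cutoff, the mean of that plate's test compounds plus 3 SD, cut at about 27% in these data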
CHRM5 agonist – agonists of human muscarinic M5 receptor (CHRM5); CHO-K1 hM5 cells, Fluo-8 calcium fluorescence; 0% DMSO wells, 100% maximal acetylcholine response; P08912; 360,000 tested, 0.19% active; activation, % at 3 µM;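 active = activation above the run's mean over test compounds plus 3 SD, cut at about 23% in these data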;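 also: signal is peak over basal fluorescence ratio across the kinetic read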
CHRM4 antagonist – blocks acetylcholine activation of human M4 receptor; 360,000 tested, 0.73% active; inhibition, % at 3 µM; P08173; CHO-hM4 cells, ACh EC80, Fluo-8 calcium fluorescence; AID 624125;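 active = inhibition above its plate's cutoff, the mean inhibition of sample wells plus 3 SD, cut at about 27% in these data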
M4 PAM – CHRM4 positive allosteric modulation. CHO-K1 hM4/Gqi5, Fluo-8 calcium fluorescence, ACh EC20; 0% = ACh EC20, 100% = maximal ACh. activation, % at 3 µM. 360,000 tested, 0.4% active. AID 624126. P08173;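 active = activation above its plate's cutoff, the mean activation of sample wells plus 3 SD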
CHRM4 agonist – agonists of human muscarinic M4 receptor (CHRM4) | AID 624127 | 360,000 tested, 0.14% active | activation, % at 3 µM | CHO-K1 hM4/Gqi5, Fluo-8 calcium fluorescence; vehicle 0%, full acetylcholine response 100%;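 active = activation above the run mean over all test wells plus 3 SD, cut at about 32% in these data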;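 also: peak over basal fluorescence ratio per well then scaled between controls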
Hits are given with their value; i = inactive.

SMILES | M5 PAM | CHRM5 antagonist | CHRM5 agonist | CHRM4 antagonist | M4 PAM | CHRM4 agonist
COc1ccc(C(=O)/C(=C\c2ccco2)N2C=CC=CC2=C(C#N)C#N)cc1 | i | i | i | i | i | i
COc1cccc(CNC(=O)C(NS(=O)(=O)c2ccc3c(c2)CCN3C(C)=O)C(C)C)c1 (stereo not drawn) | i | i | i | i | i | i
O=C(COc1ccc(Br)cc1)NCCNC(=O)c1ccncc1 | i | i | i | i | i | i
O=C(C[n+]1cc(-c2ccc(Cl)cc2)n2c1CCC2)N1c2ccccc2Sc2ccccc21 | i | 99 | i | 97 | i | i
COc1ccc(OC)c2c1C(=O)C(Cl)=C(Cl)C2=O | i | i | i | 60.5 | i | i
c1cncc(CNc2ncnc3sccc23)c1 | i | i | i | i | i | i
CCOc1cc(N2CCOCC2)c(OCC)cc1NC(=O)c1cc(-c2ccco2)nc2ccccc12 | i | i | i | 28.5 | i | i
Cc1nn(CC(C)C)c(Cl)c1C(=O)NCC1CCCO1 (stereo not drawn) | i | i | i | i | i | i
C=CC[C@@H](CC(=O)N(CCO)Cc1ccccc1)C(=O)NC[C@@H](OC(=O)[C@@H](CC=C)Cc1ccc(F)cc1)c1ccccc1 | i | i | i | i | i | i
Nc1nc(N)c2c(ccc3c2ccn3Cc2cccc([N+](=O)[O-])c2)n1 | i | i | i | i | i | i
CCOC(=O)CSc1nnc(-c2c[nH]c3ccccc23)o1 | i | i | i | 100.0 | i | i
Cc1ccc(NS(=O)(=O)c2ccc(C(=O)NCc3ccccn3)cc2)cc1 | i | i | i | i | i | i
Cc1ccccc1N1C(=O)c2cccc3c(N(C)CCO)ccc(c23)C1=O | i | i | i | i | i | i
COc1ccccc1C1(O)C(=O)Nc2ccccc21 (stereo not drawn) | i | i | i | i | 14.6 | i
O=C(NCc1ccc(Cl)cc1)C(=O)NCC1OCCN1C(=O)c1ccc(Cl)cc1 (stereo not drawn) | i | i | i | i | i | i
O=C(/C=C/[C@H]1O[C@@H](n2cnc3c(NC(=O)c4ccccc4)ncnc32)[C@H](O)[C@@H]1O)NCC1CCCO1 (stereo partly drawn) | i | i | i | i | i | i
O=C(NCc1ccc2c(c1)OCO2)Nc1ccc([N+](=O)[O-])cc1 | i | 38 | i | i | i | i
CC1(C)OC(=O)C2=C(C[C@@H](C3CC3)O[C@@H]2C2CC2)O1 | i | i | i | i | i | i
O=C(CSc1ncccn1)NCc1cccs1 | i | i | i | i | i | i
CCCC(=O)Nc1ccc(OCC(O)CNC(C)C)c(C(C)=O)c1 (stereo not drawn) | i | i | i | 99.9 | i | i
Cc1ccccc1CS(=O)(=O)c1nnc([C@H](Cc2ccccc2)NC(=O)OC(C)(C)C)o1 | i | i | i | 79 | i | i
Cc1cc(/C=C(\C#N)C(=O)NC2CCCCCC2)c(C)n1C | i | i | i | i | 23.2 | i

Screens (PubChem)
